One series relates to Influenza A virus. The experiment in a line: Antiviral activity of Influenza A virus (H1N1) infected in human HMC3 cells assessed as reduction in nucleoprotein protein expression at 0.781 to 12.5 uM incubated for 24 hrs by immunofluorescence microscopy. Format: functional, organism-based.
Series [1] concerns dengue virus type 2. The experiment in a line: Antiviral activity against DENV-2 NGC-N infected in Stat1-/- mouse assessed as time delay in mouse mortality at 2 mg/kg/day, po dosed immediately following viral infection followed by daily dosing for 6 days (reference value: 9 days). Format: functional.
Series [2] relates to dengue virus type 2. The experiment in a line: Antiviral activity against eGFP-fused Dengue virus 2 infected in human BE(2)-C cells assessed as viral infection level by measuring intensity of eGFP emission from infected cells at 1.56 uM incubated for 24 hrs relative to control. Format: functional. In short, it runs like this:
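BE(2)C cells, in RPMI 1640 with 10% FBS, were infected with DENV-2-eGFP reporter virus (MOI 1) for 24 h with or without compound, using DMSO as solvent control. Cells were fixed in 4% paraformaldehyde and stained with Hoechst, then imaged by high-content analysis. eGFP intensity per cell number is given as % of solvent control. Values are means of 3 experiments.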

A further series has as its system BE(2)-C. As to the kind of experiment: Cytotoxicity against human BE(2)-C cells assessed as reduction in cell proliferation up to 12.5 uM incubated overnight by XTT assay relative to control. Format: cell-based. In short, it runs like this: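 BE(2)C cells (RPMI 1640, 10% FBS) exposed overnight to compound at concentrations up to 12.5 μM; XTT (proliferation) or LDH release (cytotoxicity) read by absorbance at 490 nm. Values normalized to solvent control (%), mean ± SD of 3 independent experiments.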
(In general: Tetrazolium assays rely on reduction of a dye to a coloured formazan, in cell work by metabolically active cells.)

Series [3] relates to dengue virus type 2. As to the kind of experiment: Antiviral activity against Dengue virus 2 infected in human BE(2)-C cells assessed as NS3 protein expression at 0.39 uM incubated for 48 hrs by Western blot analysis (reference value: 100%). The series is classed as functional. The procedure, abridged: (§1)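 BE(2)C neuroblastoma cells in RPMI 1640 with 10% FBS were infected with DENV-2 PL046 at MOI 0.1 for 48 h, without or with compound at increasing concentrations. NS3 was immunoblotted with actin as loading control. The NS3:actin densitometry ratio was expressed as % of the DMSO control. Mean ± SD of 3 independent experiments.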
Background: In western blotting, separated proteins are transferred to a membrane and probed.

The subject of series [4] is dengue virus type 2. As to the kind of experiment: Antiviral activity against Dengue virus 2 infected in human BE(2)-C cells assessed as NS3 protein expression at 0.78 uM incubated for 48 hrs by Western blot analysis (reference value: 100%). The series is classed as functional. In short, it runs like this:
as §1

The subject of series [5] is dengue virus type 2. The experiment in a line: Antiviral activity against Dengue virus 2 infected in human BE(2)-C cells assessed as NS3 protein expression at 1.56 uM incubated for 48 hrs by Western blot analysis (reference value: 100%). The series is classed as functional. The procedure, abridged:
as §1

For series [6], the system named is dengue virus type 2. The experiment in a line: Antiviral activity against Dengue virus 2 infected in human HMC3 cells assessed as reduction in NS3 protein expression at 1.56 to 12.5 uM incubated for 24 hrs by immunofluorescence microscopy. Format: functional, organism-based.
The test system of the next series is Sindbis virus. The experiment in a line: Antiviral activity of eGFP-fused Sindbis virus infected in human HMC3 cells at 0.781 to 12.5 uM incubated for 24 hrs by immunofluorescence microscopy. The series is classed as functional, organism-based.
Series [7] deals with Zika virus. As to the kind of experiment: Antiviral activity against Zika virus infected in human BE(2)-C cells assessed as NS3 protein expression at 0.78 uM incubated for 48 hrs by Western blot analysis (reference value: 100%). The series is classed as functional. In short, it runs like this:
(§2)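 BE(2)C cells were infected with ZIKV PRVABC59 at MOI 0.1 for 48 h, with or without compound at increasing concentrations. Viral protein was immunoblotted with actin as loading control. The band-density ratio was given as % of the solvent control. Mean ± SD, 3 independent experiments.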

The subject of series [8] is Zika virus. The experiment in a line: Antiviral activity against Zika virus infected in human BE(2)-C cells assessed as NS3 protein expression at 1.56 uM incubated for 48 hrs by Western blot analysis (reference value: 100%). Format: functional. In short, it runs like this:
as §2

Series [9] relates to Zika virus. As to the kind of experiment: Antiviral activity against Zika virus infected in human BE(2)-C cells assessed as NS3 protein expression at 3.125 uM incubated for 48 hrs by Western blot analysis (reference value: 100%). Format: functional. The procedure, abridged: as §2
Series [10] concerns Zika virus. As to the kind of experiment: Antiviral activity against Zika virus infected in human BE(2)-C cells assessed as NS3 protein expression at 6.25 uM incubated for 48 hrs by Western blot analysis (reference value: 100%). Format: functional. In short, it runs like this:
as §2

The subject of series [11] is dengue virus type 2. As to the kind of experiment: Antiviral activity against Dengue virus 2 infected in human BE(2)-C cells assessed as reduction in viral entry at 3.125 to 6.25 uM incubated for 90 mins by plaque-forming assay. The series is classed as functional, organism-based. In short, it runs like this: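 Virus entry: BE(2)C cells were incubated with DENV-2 or ZIKV for 90 min at 4 °C and washed cold. Cells were then treated with 3.125 or 6.25 μM compound at 37 °C for 1 h. Non-internalized virus was inactivated with 0.1 M glycine, pH 3, for 5 min. Cells were lysed by needle passage, and internalized virus was titrated by plaque assay. Mean ± SD, n = 3.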

Series [12] relates to dengue virus type 2. The experiment in a line: Antiviral activity against Dengue virus 2 infected in human BE(2)-C cells transfected with shLacZ assessed as NS3 protein expression at 6.25 uM incubated for 48 hrs by Western blot analysis (reference value: 100%). Format: functional.
The test system of series [13] is dengue virus type 2. The experiment in a line: Antiviral activity against Dengue virus 2 infected in human BE(2)-C cells transfected with shLacZ assessed as NS3 protein expression at 3.125 uM incubated for 48 hrs by Western blot analysis (reference value: 100%). Format: functional.
Series [14] concerns Zika virus. The experiment in a line: Antiviral activity against Zika virus infected in human BE(2)-C cells assessed as suppression of viral-induced CaMKIIalpha activation at 3.125 uM incubated for 4 hrs by confocal microscopy. Format: functional, organism-based.
Series [15] concerns dengue virus type 2. As to the kind of experiment: Antiviral activity against Dengue virus 2 infected in human BE(2)-C cells assessed as suppression of viral-induced CaMKIIalpha activation at 3.125 uM incubated for 4 hrs by confocal microscopy. Format: functional, organism-based.
In series [16] the test system is dengue virus type 2. The experiment in a line: Antiviral activity against DENV-2 NGC-N infected in Stat1-/- mouse assessed as improvement in mouse survival by measuring median survival time at 2 mg/kg, po dosed 8 hrs after infection and ending at day 6 after infection (8 hrs delay) (reference value: 10 days). The series is classed as functional.
In series [17] the test system is Zika virus. The experiment in a line: Antiviral activity against Zika virus infected in Stat1-/- mouse assessed as reduction in viral load at 4 to 8mg/kg/day, po dosed immediately following viral infection followed by daily dosing for 3 days. Format: functional, organism-based. The procedure, abridged: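 Stat1-/- mice infected with DENV-2 NGC-N (1x10⁵ PFU iv) or ZIKV PRVABC59 (5x10⁴ PFU sc, footpad), with oral dosing or PBS starting immediately. Serum was taken from the submandibular vein on day 3 post-infection. Viremia was measured by plaque assay and reported as individual values and mean; n = 5.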

Series [18] deals with Zika virus. The experiment in a line: Antiviral activity against Zika virus infected in Stat1-/- mouse assessed as time delay in virus-induced mouse mortality at 8 mg/kg/day, po dosed immediately following viral infection followed by daily dosing for 6 days (reference value: 13 days). Format: functional.
Series [19] concerns dengue virus type 2. The experiment in a line: Antiviral activity against Dengue virus 2 infected in human BE(2)-C cells assessed as NS3 protein expression at 3.125 uM treated during 0 to 3 hrs post infection by Western blot analysis (reference value: 100%). Format: functional. The procedure, abridged:
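Time-of-addition design: BE(2)C cells were infected with DENV-2 or ZIKV at MOI 1. Compound at 3.125 or 6.25 μM was present either during adsorption (0–3 hpi) or afterward (3–24 hpi). Viral protein was immunoblotted against actin, with the ratio as % of the solvent control.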

Activity calls are given as the source filed them. The calls are words filed in the database; no cut-off is given here.

The record followed here is ChEMBL document CHEMBL4376891, “Benzenesulfonamide Derivatives as Calcium/Calmodulin-Dependent Protein Kinase Inhibitors and Antiviral Agents against Dengue and Zika Virus Infections” (J Med Chem, 2020).

On to `COc1ccc(S(=O)(=O)N(CCCC(=O)C2CCCCCC2)c2ccccc2)cc1`, for which the outcome in the series on Influenza A virus, in the series on dengue virus type 2 [6], in the series with Sindbis virus, in the series on Zika virus [14], in the series with dengue virus type 2 [15] and in the series on Zika virus [17] was Active. For the same compound, the Time in the series with dengue virus type 2 [1] was 15 days; in the series with Zika virus [18] it was 18 days. The Activity with dengue virus type 2 [2] is reported as 31.8%; with BE(2)-C, “Non-Toxic”; with dengue virus type 2 [3], 90.8%; in the series with dengue virus type 2 [4], 85.4%; in the series on dengue virus type 2 [5], 75.2%; in the series on Zika virus [7] it was 89.6%. Further, the Activity in the series on Zika virus [8] is 62.2%; in the series with Zika virus [9] it was 49.7%; with Zika virus [10] it was 4.1%; in the series on dengue virus type 2 [11] it was “Dose-dependent effect”; with dengue virus type 2 [12] it was 34.6%; in the series with dengue virus type 2 [13], 62.2%. Moreover, the Activity in the series with dengue virus type 2 [19] is 72.5%. In addition, in the series with dengue virus type 2 [16], the MST was found to be 14 days.
